Assay results gathered from unrelated publications.
Each line is one published result; the experiments were not run side by side.
Target: MAP/microtubule affinity-regulating kinase 3 (MARK3, Homo sapiens, UniProt P27448)
Read-out: enzyme activity
Mode: inhibitor

| SMILES | technique | concentration | remaining activity |
| --- | --- | --- | --- |
| CC(C)(C)c1nc2c(s1)c1nc(N)ncc1c1ccc(NS(=O)(=O)c3c(F)cccc3F)c(F)c12 | radiometric | 1 µM | 99% |
| NS(=O)(=O)c1ccc(CNc2nc(Nc3cccc(NC(=O)N4CCCC4)c3)ncc2C2CC2)cc1 | radiometric | 1 µM | 112% |
| FC(F)c1nc2ccccc2n1-c1nc(N2CCOCC2)nc(N2CCOCC2)n1 |  | 10 µM | 94% |
| Nc1nc(NC2CCCCC2)sc1C(=O)c1ccccc1 |  | 10 µM | 100% |
| Cc1ccc(C(=O)Nc2ccc(CN3CCN(C)CC3)c(C(F)(F)F)c2)cc1C#Cc1cnc2cccnn12 |  | 23.5 nM | 83% |
| COc1cc(Cl)c(C(=O)N[C@@H](CN[C@H]2CC[C@@H](N)CC2)Cc2ccc(C#N)cc2)cc1-c1ccc(CN[C@H](C)c2ccc(C)cc2)o1 |  | 1 µM | 98% |
| Cc1sc(C(=O)NC2COC2)cc1-n1cc(NC(=O)Nc2c(F)cccc2Cl)cn1 |  | 10 µM | 102% |
| CC(C)(C)c1nc(-c2cccc(NS(=O)(=O)c3c(F)cccc3F)c2F)c(-c2ccnc(N)n2)s1 | radiometric | 1 µM | 96% |
| NS(=O)(=O)c1ccc(CNc2nc(Nc3cccc(CN4CCOCC4)c3)ncc2Br)cc1 | radiometric | 1 µM | 68% |
| O=C(Nc1cnn(-c2csc(C(=O)NC3COC3)c2)c1)Nc1c(F)cccc1Cl |  | 5 µM | 99.3% |
| Cn1c(=O)n(-c2ccc(C(C)(C)C#N)cc2)c2c3cc(-c4cnc5ccccc5c4)ccc3ncc21 |  | 10 µM | 100% |
| Brc1cnc(Nc2cccc(CN3CCOCC3)c2)nc1NCCc1c[nH]cn1 | radiometric | 1 µM | 16% |
| COc1cc(Nc2cnc(C#N)c(O[C@H](C)CN(C)C)n2)ncc1-c1cnn(C)c1 | radiometric | 1 µM | 98% |
| Cc1nn(CC(F)(F)F)cc1Nc1ncc(Br)c(NCc2ccc(S(N)(=O)=O)cc2)n1 | radiometric | 1 µM | 105% |
| CC(C)(O)[C@H]1CC[C@H](Nc2ccc3ncc(-c4cccc(C(F)(F)F)c4)n3n2)CC1 |  | 1 µM | 101% |
| NS(=O)(=O)c1ccc(CNc2ccnc(Nc3cccc(NC(=O)N4CCCC4)c3)n2)cc1 | radiometric | 1 µM | 115% |
| CC(C)(C)C(=O)c1sc(NC2CCCCC2)nc1N |  | 10 µM | 112% |
